High-throughput results: PubChem, Broad Institute
GASC1 inh – inhibitors of human demethylase GASC-1 KDM4C; inhibition, % at 12.5 µM; Q9H3R0; AID 720574; 96,000 compounds, 0.15% hits; GST-KDM4C 2-372, H3K9me3 peptide, LANCE TR-FRET;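 active = mean replicate inhibition above about 25%, with at least 55% of replicates also reaching it, limit read from the data, passing the limit was not always enough; inconclusive = only one of those two conditions met; inactive = neither condition met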
Target sequence (Q9H3R0 2-372 limits assumed): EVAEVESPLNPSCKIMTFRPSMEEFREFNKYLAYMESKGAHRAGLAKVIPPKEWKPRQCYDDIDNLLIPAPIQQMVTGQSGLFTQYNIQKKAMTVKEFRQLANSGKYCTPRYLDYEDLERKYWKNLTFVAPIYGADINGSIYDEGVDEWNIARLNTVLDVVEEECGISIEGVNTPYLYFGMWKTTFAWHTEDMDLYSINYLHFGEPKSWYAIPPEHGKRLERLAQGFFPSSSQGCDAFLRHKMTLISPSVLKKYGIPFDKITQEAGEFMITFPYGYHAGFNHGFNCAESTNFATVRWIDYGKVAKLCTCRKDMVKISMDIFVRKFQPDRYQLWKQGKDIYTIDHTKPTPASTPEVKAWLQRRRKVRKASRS
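Test system – GST-tagged GASC-1 (JMJD2C) catalytic fragment, aa 2-372 · Medium – HEPES buffer, pH 7.5, plus ascorbate · Reagent – H3K9me3 peptide with Fe(II)/2OG · Compound – one test concentration per compound · Timing – 30 min reaction, 60 min detection, RT · Technique – TR-FRET with Eu antibody and ULight streptavidin, EDTA stop · Read-out basis – inhibition from TR-FRET ratio decrease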
IDH1 R132H inh – IDH1 R132H (human) inhibition; O75874; IDH1 R132H reductase, diaphorase/resazurin fluorescence, 60 min; inhibition, % at 10 µM; 70,000 compounds, 0.18% hits; in the data active = inhibition above about 34%; inconclusive = no clear call, values can overlap the other calls; inactive = below about 11%;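 also: 0% = DMSO and 100% = no enzyme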
T cruzi growth-1 – T. cruzi proliferation inhibition. inhibition, % at 8.34 µM. 77,000 compounds, 5.9% hits. T. cruzi beta-gal in NIH3T3, GalScreen luminescence, 90 h;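 active = mean inhibition above about 93%, with at least 55% of replicates each passing it, limit read from the data, passing the limit was not always enough; inconclusive = only one of those two conditions holds; inactive = neither condition holds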
T cruzi growth-2 – Trypanosoma cruzi proliferation inhibition. shares compounds with T cruzi growth-1. inhibition, % at 8.35 µM. 5,600 compounds, 72% hits. AID 651739. T. cruzi beta-gal in NIH3T3, GalScreen luminescence, 90 h;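 active = mean replicate inhibition above about 95% and at least 55% of replicates individually reaching it, limit read from the data; inconclusive = only one of the two criteria is met; inactive = neither criterion is met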
T cruzi growth-3 – blocks T. cruzi growth in NIH3T3 host cells. 5,600 compounds, 21% hits. shares compounds with T cruzi growth-1. T. cruzi beta-gal in NIH3T3, GalScreen luminescence, 90 h. inhibition, % at 2.09 µM;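 active = mean inhibition above about 95%, with at least 55% of replicates also reaching it, limit read from the data; inconclusive = meets just one of the two conditions; inactive = meets neither condition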;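 also: plate controls were neutral control median for no effect and positive control median for full effect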
3T3 cytotox – NIH/3T3 (mouse) viability loss. shares compounds with T cruzi growth-1. NIH/3T3 viability, CellTiter-Glo ATP luminescence, 90 h. cytotoxicity (signal decrease), % at 8.35 µM. 5,600 compounds, 14% hits;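 active = mean signal decrease across replicates above about 35% based on untreated-well scatter, with enough replicates individually passing, limit read from the data; inconclusive = no rule stated though some were filed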;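 also: 0% = median of neutral control wells and 100% = median of positive control wells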
3T3 cytotox 2 – NIH/3T3 (mouse) viability loss | shares compounds with T cruzi growth-1 | NIH/3T3 viability, CellTiter-Glo ATP luminescence, 90 h | inhibition, % at 24.9 µM | 5,600 compounds, 56% hits | AID 651744;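 active = mean loss of cell viability signal at or above a set limit, and enough replicates individually reaching it; inconclusive = meets only the mean limit or only the replicate share; inactive = meets neither condition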;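 also: 0% = median of neutral control wells and 100% = median of positive control wells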
Active calls of the source: *; ! = not confirmed by another sample. The entries come from a sample that favours hits as a whole.

How did C[C@@H](O)C#Cc1ccc([C@@H]2[C@H]3CN(C(=O)c4ccncc4)CCCCN3[C@H]2CO)cc1 do in these assays?
GASC1 inh: 0.2; T cruzi growth-1: 93.1

What do the screens show for `C[C@@H]1CN([C@@H](C)CO)C(=O)c2cc(N(C)C)ccc2O[C@@H](C)CCCCO[C@@H]1CN(C)Cc1ccc2c(c1)OCO2`?
GASC1 inh: 4.1; T cruzi growth-1: 100.8*!; T cruzi growth-2: inconclusive; T cruzi growth-3: -24.5; 3T3 cytotox: -0.5; 3T3 cytotox 2: 10.9

Results for COc1ccc(C(=O)CSc2nc3sc(C)c(C)c3c(=O)[nH]2)cc1C ?
IDH1 R132H inh: 0.1

What do the screens show for `CCCN(C)C[C@H]1Oc2cc(C#CC(C)C)ccc2S(=O)(=O)N([C@@H](C)CO)C[C@H]1C`?
GASC1 inh: 0.1; IDH1 R132H inh: -0.4; T cruzi growth-1: 94.0

What do the screens show for `C[C@@H]1CCCCO[C@H](CN(C)C(=O)C2CCCCC2)[C@@H](C)CN([C@@H](C)CO)C(=O)c2cc(NC(=O)Nc3ccc(F)cc3)ccc2O1`?
GASC1 inh: -0.2; IDH1 R132H inh: -0.4; T cruzi growth-1: 85.6

How did O=C(CCCCCC(=O)Nc1ccccc1O)N/N=C/c1ccc(N2CCCC2)cc1 do in these assays?
IDH1 R132H inh: -0.3

Results for Cc1cccc(-c2ccc([C@H]3[C@H]4CN(CCC(F)(F)F)CCCCN4[C@H]3CO)cc2)c1 ?
GASC1 inh: -1.4; T cruzi growth-1: inconclusive; T cruzi growth-2: 102.6*; T cruzi growth-3: 116.0*; 3T3 cytotox: 24.7; 3T3 cytotox 2: 105.1*

How did O=C(Nc1ccccc1)N1CCCCN2[C@H](C1)[C@H](c1ccc(-c3ccccc3F)cc1)[C@@H]2CO do in these assays?
GASC1 inh: -0.9; T cruzi growth-1: 112.8*; T cruzi growth-2: 108.1*; T cruzi growth-3: 60.1; 3T3 cytotox: 13.9; 3T3 cytotox 2: inconclusive

What do the screens show for `CCn1c(SCC(=O)Nc2cc3oc4ccccc4c3cc2OC)nnc1-c1cccnc1`?
IDH1 R132H inh: -0.3

How did CN1CCCCN2[C@@H](CO)[C@@H](c3ccc(C#Cc4ccccc4F)cc3)[C@@H]2C1 do in these assays?
GASC1 inh: 5.3; T cruzi growth-1: 93.2

How did COc1cccc(NC(=O)CSC2=C(C#N)C(c3cccc(Br)c3)CC(=O)N2)c1 (stereo not given) do in these assays?
IDH1 R132H inh: 0.4

What do the screens show for `CCc1csc(N2[C@H](C#N)[C@H](c3ccc(C4=CCCC4)cc3)[C@@H]2CO)n1`?
GASC1 inh: -0.4; T cruzi growth-1: 101.6*; T cruzi growth-2: 106.9*; T cruzi growth-3: 112.5*; 3T3 cytotox: 12.1; 3T3 cytotox 2: 36.2*

How did C[C@@H]1CCCCO[C@H](CN(C)Cc2ccc(C(F)(F)F)cc2)[C@H](C)CN([C@H](C)CO)C(=O)c2cc(NS(=O)(=O)c3cccs3)ccc2O1 do in these assays?
GASC1 inh: -1.4; T cruzi growth-1: 100.7*; T cruzi growth-2: 98.8*; T cruzi growth-3: 116.7*; 3T3 cytotox: 25.4; 3T3 cytotox 2: 105.3*

How did CC(C)NC(=O)N1CCCCN2[C@H](C1)[C@H](c1ccc(C#C[C@H](C)O)cc1)[C@@H]2CO do in these assays?
GASC1 inh: 0.0; T cruzi growth-1: 18.8

Results for C[C@H]1CCCCO[C@@H](CN(C)C(=O)Nc2ccc(F)cc2)[C@@H](C)CN([C@@H](C)CO)C(=O)c2cc(NC(=O)c3ccccc3)ccc2O1 ?
GASC1 inh: -2.1; T cruzi growth-1: inconclusive; T cruzi growth-2: inconclusive; T cruzi growth-3: 25.8; 3T3 cytotox: -3.6; 3T3 cytotox 2: -1.8

What do the screens show for `C[C@@H]1CN([C@@H](C)CO)C(=O)c2cc(-c3ccccc3F)cnc2O[C@@H]1CN(C)Cc1ccccc1`?
GASC1 inh: 1.7; IDH1 R132H inh: -0.6; T cruzi growth-1: 24.0

Results for Cc1cccc(NC(=O)c2ccccc2NC(=O)COc2cccc([N+](=O)[O-])c2)c1C ?
IDH1 R132H inh: 0.0

How did CN(CC(=O)Nc1ccccc1-c1ccccc1)S(=O)(=O)c1ccc(Br)cc1 do in these assays?
IDH1 R132H inh: 1.2

Results for COc1ccc(CN(C)C[C@H]2Oc3ccc(NC(=O)Nc4cccc5ccccc45)cc3C(=O)N([C@H](C)CO)C[C@H]2C)cc1 ?
IDH1 R132H inh: -1.3; T cruzi growth-1: 62.5

How did COc1ccc(S(=O)(=O)N(C)C[C@H]2Oc3cc(-c4cccc(F)c4)ccc3S(=O)(=O)N([C@H](C)CO)C[C@H]2C)cc1 do in these assays?
GASC1 inh: -1.5; IDH1 R132H inh: 0.8

How did Cc1cccc(-c2nnc(SCC(=O)Nc3ccc(Br)cc3F)o2)c1 do in these assays?
IDH1 R132H inh: 0.2

How did CCOC(=O)c1cnc2c(C(F)(F)F)cccc2c1NCCO do in these assays?
IDH1 R132H inh: -0.5

Results for N#Cc1cccc(-c2ccc3c(c2)[C@@H]2[C@@H](CCN2S(=O)(=O)c2ccccc2F)[C@H](CO)N3)c1 ?
GASC1 inh: -3.1; T cruzi growth-1: 107.8*; T cruzi growth-2: 106.3*; T cruzi growth-3: 87.0; 3T3 cytotox: 45.7*; 3T3 cytotox 2: 92.2*

Results for COc1ccc(CN(C)C[C@@H]2OCCCC[C@H](C)Oc3ccc(NS(=O)(=O)c4c(C)noc4C)cc3C(=O)N([C@@H](C)CO)C[C@H]2C)cc1 ?
GASC1 inh: -0.2; IDH1 R132H inh: 3.4

How did CCS(=O)(=O)N1CCCCN2[C@H](CO)[C@@H](c3ccc(-c4ccccc4C)cc3)[C@H]2C1 do in these assays?
GASC1 inh: -0.3; T cruzi growth-1: 61.1

What do the screens show for `CC(=O)c1ccc(NC(=O)COc2ccccc2C(=O)Nc2cc(C(F)(F)F)ccc2Cl)cc1`?
IDH1 R132H inh: -0.6

How did COC(=O)CCCCCCC(=O)N/N=C/c1ccccc1O do in these assays?
IDH1 R132H inh: 0.4

How did CCC(=O)N1CCCCN2[C@H](CO)[C@H](c3ccc(-c4cccc(C(=O)N(C)C)c4)cc3)[C@H]2C1 do in these assays?
GASC1 inh: 0.4; T cruzi growth-1: 101.2*; T cruzi growth-2: 76.8; T cruzi growth-3: 16.5; 3T3 cytotox: -11.1; 3T3 cytotox 2: 18.6

Results for COc1cc(OC)c(NC(=O)CN2C(=O)c3ccccc3C2=O)cc1Cl ?
IDH1 R132H inh: 1.2

How did C[C@H](NC(=O)[C@H]1[C@H](CO)[C@H]2Cn3c(cccc3=O)[C@@H]1N2C(=O)C1CC1)c1ccccc1 do in these assays?
GASC1 inh: -1.4; T cruzi growth-1: 100.9*; T cruzi growth-2: 6.2; T cruzi growth-3: -25.1; 3T3 cytotox: -3.1; 3T3 cytotox 2: -22.2

How did CC1=C(C/C=N/NC(=O)CCCCCC(=O)NO)C(C)(C)CCC1 do in these assays?
IDH1 R132H inh: 0.2
